Experimental data taken from article PMC11904481 (ESMO Open, 2025).

System: patients with locally advanced unresectable or metastatic, relapsed and/or refractory nonhematological malignancies
Test: Phase I safety: adverse events
Type: in vivo, human
Method in brief: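 Adverse events were graded by NCI CTCAE v4.03 across three i.v. schedules of the test compound (0.45-11.3 mg/kg; weekly per 28-day cycle, or days 1, 4, 8 ±11, 15 per 21-day cycle). Special-interest events covered retinal dysfunction symptoms and documented retinal disorders. Clustered signs were grouped as 'infusion reaction'. QTc was calculated with the Fridericia correction.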

[1] = schedules 1/2 cohort 1, 0.45 mg/kg
[2] = schedules 1/2 cohort 2, 0.9 mg/kg
[3] = schedules 1/2 cohort 3, 1.8 mg/kg
[4] = schedules 1/2 cohort 4, 3.6 mg/kg
[5] = schedules 1/2 cohort 5, 5.4 mg/kg
[6] = schedules 1/2 cohort 6, 4.8 mg/kg
[7] = schedules 1/2 cohort 7, 5.4 mg/kg
[8] = schedules 1/2 cohort 8, 7.2 mg/kg
[9] = schedules 1/2 cohort 9, 9.6 mg/kg

O=C1Nc2cc3[nH]nc(-c4ccncc4)c3cc2CN1Cc1ccccc1 [KO-947]
Total number of AESI [1]: 0 n
Total number of treatment-related TEAEs [1]: 2 n
Treatment-related TEAE: Blurred vision [1]: 0 n (%)
Treatment-related TEAE: Dermatitis acneiform [1]: 0 n (%)
Treatment-related TEAE: Fatigue [1]: 1 (100) n (%)
Treatment-related TEAE: Headache [1]: 0 n (%)
Treatment-related TEAE: Nausea [1]: 0 n (%)
Treatment-related TEAE: QTc prolongation [1]: 0 n (%)
Treatment-related TEAE: Subretinal fluid [1]: 0 n (%)
Treatment-related TEAE: Vomiting [1]: 0 n (%)
AESI: Blurred vision [2]: 0 n (%)
AESI: Eye disorders [2]: 0 n (%)
AESI: Macular edema [2]: 0 n (%)
AESI: Retinal edema [2]: 0 n (%)
AESI: Subretinal fluid [2]: 0 n (%)
AESI: Vitreous floaters [2]: 0 n (%)
Patients with ≥1 AESI [2]: 0 n (%)
Patients with ≥1 treatment-related TEAE [2]: 0 n (%)
Total number of AESI [2]: 0 n
Total number of treatment-related TEAEs [2]: 0 n
Treatment-related TEAE: Blurred vision [2]: 0 n (%)
Treatment-related TEAE: Dermatitis acneiform [2]: 0 n (%)
Treatment-related TEAE: Fatigue [2]: 0 n (%)
Treatment-related TEAE: Headache [2]: 0 n (%)
Treatment-related TEAE: Nausea [2]: 0 n (%)
Treatment-related TEAE: QTc prolongation [2]: 0 n (%)
Treatment-related TEAE: Subretinal fluid [2]: 0 n (%)
Treatment-related TEAE: Vomiting [2]: 0 n (%)
AESI: Blurred vision [3]: 0 n (%)
AESI: Eye disorders [3]: 0 n (%)
AESI: Macular edema [3]: 0 n (%)
AESI: Retinal edema [3]: 0 n (%)
AESI: Subretinal fluid [3]: 0 n (%)
AESI: Vitreous floaters [3]: 0 n (%)
Patients with ≥1 AESI [3]: 0 n (%)
Patients with ≥1 treatment-related TEAE [3]: 1 (100) n (%)
Total number of AESI [3]: 0 n
Total number of treatment-related TEAEs [3]: 1 n
Treatment-related TEAE: Blurred vision [3]: 0 n (%)
Treatment-related TEAE: Dermatitis acneiform [3]: 0 n (%)
Treatment-related TEAE: Fatigue [3]: 0 n (%)
Treatment-related TEAE: Headache [3]: 0 n (%)
Treatment-related TEAE: Nausea [3]: 0 n (%)
Treatment-related TEAE: QTc prolongation [3]: 0 n (%)
Treatment-related TEAE: Subretinal fluid [3]: 0 n (%)
Treatment-related TEAE: Vomiting [3]: 0 n (%)
AESI: Blurred vision [4]: 0 n (%)
AESI: Eye disorders [4]: 0 n (%)
AESI: Macular edema [4]: 0 n (%)
AESI: Retinal edema [4]: 0 n (%)
AESI: Subretinal fluid [4]: 0 n (%)
AESI: Vitreous floaters [4]: 0 n (%)
Patients with ≥1 AESI [4]: 0 n (%)
Patients with ≥1 treatment-related TEAE [4]: 2 (67) n (%)
Total number of AESI [4]: 0 n
Total number of treatment-related TEAEs [4]: 7 n
Treatment-related TEAE: Blurred vision [4]: 0 n (%)
Treatment-related TEAE: Dermatitis acneiform [4]: 0 n (%)
Treatment-related TEAE: Fatigue [4]: 0 n (%)
Treatment-related TEAE: Headache [4]: 1 (33) n (%)
Treatment-related TEAE: Nausea [4]: 1 (33) n (%)
Treatment-related TEAE: QTc prolongation [4]: 0 n (%)
Treatment-related TEAE: Subretinal fluid [4]: 0 n (%)
Treatment-related TEAE: Vomiting [4]: 1 (33) n (%)
AESI: Blurred vision [5]: 0 n (%)
AESI: Eye disorders [5]: 0 n (%)
AESI: Macular edema [5]: 0 n (%)
AESI: Retinal edema [5]: 0 n (%)
AESI: Subretinal fluid [5]: 0 n (%)
AESI: Vitreous floaters [5]: 0 n (%)
Patients with ≥1 AESI [5]: 0 n (%)
Patients with ≥1 treatment-related TEAE [5]: 7 (100) n (%)
Total number of AESI [5]: 0 n
Total number of treatment-related TEAEs [5]: 60 n
Treatment-related TEAE: Blurred vision [5]: 4 (57) n (%)
Treatment-related TEAE: Dermatitis acneiform [5]: 0 n (%)
Treatment-related TEAE: Fatigue [5]: 1 (14) n (%)
Treatment-related TEAE: Headache [5]: 1 (14) n (%)
Treatment-related TEAE: Nausea [5]: 1 (14) n (%)
Treatment-related TEAE: QTc prolongation [5]: 1 (14) n (%)
Treatment-related TEAE: Subretinal fluid [5]: 3 (43) n (%)
Treatment-related TEAE: Vomiting [5]: 0 n (%)
AESI: Blurred vision [6]: 0 n (%)
AESI: Eye disorders [6]: 1 (25) n (%)
AESI: Macular edema [6]: 0 n (%)
AESI: Retinal edema [6]: 0 n (%)
AESI: Subretinal fluid [6]: 1 (25) n (%)
AESI: Vitreous floaters [6]: 0 n (%)
Patients with ≥1 AESI [6]: 1 (25) n (%)
Patients with ≥1 treatment-related TEAE [6]: 3 (75) n (%)
Total number of AESI [6]: 3 n
Total number of treatment-related TEAEs [6]: 25 n
Treatment-related TEAE: Blurred vision [6]: 1 (25) n (%)
Treatment-related TEAE: Dermatitis acneiform [6]: 1 (25) n (%)
Treatment-related TEAE: Fatigue [6]: 0 n (%)
Treatment-related TEAE: Headache [6]: 1 (25) n (%)
Treatment-related TEAE: Nausea [6]: 1 (25) n (%)
Treatment-related TEAE: QTc prolongation [6]: 0 n (%)
Treatment-related TEAE: Subretinal fluid [6]: 1 (25) n (%)
Treatment-related TEAE: Vomiting [6]: 0 n (%)
AESI: Blurred vision [7]: 2 (67) n (%)
AESI: Eye disorders [7]: 3 (10) n (%)
AESI: Macular edema [7]: 0 n (%)
AESI: Retinal edema [7]: 0 n (%)
AESI: Subretinal fluid [7]: 2 (67) n (%)
AESI: Vitreous floaters [7]: 1 (33) n (%)
Patients with ≥1 AESI [7]: 3 (10) n (%)
Patients with ≥1 treatment-related TEAE [7]: 3 (100) n (%)
Total number of AESI [7]: 5 n
Total number of treatment-related TEAEs [7]: 18 n
Treatment-related TEAE: Blurred vision [7]: 2 (67) n (%)
Treatment-related TEAE: Dermatitis acneiform [7]: 1 (33) n (%)
Treatment-related TEAE: Fatigue [7]: 1 (33) n (%)
Treatment-related TEAE: Headache [7]: 1 (33) n (%)
Treatment-related TEAE: Nausea [7]: 2 (67) n (%)
Treatment-related TEAE: QTc prolongation [7]: 0 n (%)
Treatment-related TEAE: Subretinal fluid [7]: 2 (67) n (%)
Treatment-related TEAE: Vomiting [7]: 1 (33) n (%)
AESI: Blurred vision [8]: 2 (40) n (%)
AESI: Eye disorders [8]: 5 (10) n (%)
AESI: Macular edema [8]: 0 n (%)
AESI: Retinal edema [8]: 1 (20) n (%)
AESI: Subretinal fluid [8]: 2 (40) n (%)
AESI: Vitreous floaters [8]: 0 n (%)
Patients with ≥1 treatment-related TEAE [8]: 5 (100) n (%)
Total number of AESI [8]: 5 n
Total number of treatment-related TEAEs [8]: 14 n
Treatment-related TEAE: Blurred vision [8]: 2 (40) n (%)
Treatment-related TEAE: Dermatitis acneiform [8]: 2 (40) n (%)
Treatment-related TEAE: Fatigue [8]: 0 n (%)
Treatment-related TEAE: Headache [8]: 0 n (%)
Treatment-related TEAE: Nausea [8]: 0 n (%)
Treatment-related TEAE: QTc prolongation [8]: 0 n (%)
Treatment-related TEAE: Subretinal fluid [8]: 2 (40) n (%)
Treatment-related TEAE: Vomiting [8]: 1 (20) n (%)
AESI: Blurred vision [9]: 8 (89) n (%)
AESI: Eye disorders [9]: 8 (89) n (%)
AESI: Macular edema [9]: 1 (11) n (%)
AESI: Retinal edema [9]: 1 (11) n (%)
AESI: Subretinal fluid [9]: 3 (33) n (%)
AESI: Vitreous floaters [9]: 1 (11) n (%)
Patients with ≥1 AESI [9]: 8 (89) n (%)
Patients with ≥1 treatment-related TEAE [9]: 8 (89) n (%)
Total number of AESI [9]: 16 n
Total number of treatment-related TEAEs [9]: 39 n
Treatment-related TEAE: Blurred vision [9]: 8 (89) n (%)
Treatment-related TEAE: Dermatitis acneiform [9]: 1 (11) n (%)
Treatment-related TEAE: Fatigue [9]: 1 (11) n (%)
Treatment-related TEAE: Headache [9]: 0 n (%)
Treatment-related TEAE: Nausea [9]: 1 (11) n (%)
Treatment-related TEAE: QTc prolongation [9]: 4 (44) n (%)
Treatment-related TEAE: Subretinal fluid [9]: 3 (33) n (%)
Treatment-related TEAE: Vomiting [9]: 2 (22) n (%)
AESI: Blurred vision (schedules 1/2 total N = 34): 12 (35) n (%)
AESI: Eye disorders (schedules 1/2 total N = 34): 17 (50) n (%)
AESI: Macular edema (schedules 1/2 total N = 34): 1 (3) n (%)
AESI: Retinal edema (schedules 1/2 total N = 34): 2 (6) n (%)
AESI: Subretinal fluid (schedules 1/2 total N = 34): 8 (24) n (%)
AESI: Vitreous floaters (schedules 1/2 total N = 34): 2 (6) n (%)
Patients with ≥1 AESI (schedules 1/2 total N = 34): 17 (50) n (%)
Patients with ≥1 treatment-related TEAE (schedules 1/2 total N = 34): 30 (88) n (%)
Total number of AESI (schedules 1/2 total N = 34): 29 n
Total number of treatment-related TEAEs (schedules 1/2 total N = 34): 166 n
Treatment-related TEAE: Blurred vision (schedules 1/2 total N = 34): 17 (50) n (%)
Treatment-related TEAE: Dermatitis acneiform (schedules 1/2 total N = 34): 5 (15) n (%)
Treatment-related TEAE: Fatigue (schedules 1/2 total N = 34): 4 (12) n (%)
Treatment-related TEAE: Headache (schedules 1/2 total N = 34): 4 (12) n (%)
Treatment-related TEAE: Nausea (schedules 1/2 total N = 34): 6 (18) n (%)
Treatment-related TEAE: QTc prolongation (schedules 1/2 total N = 34): 5 (15) n (%)
Treatment-related TEAE: Subretinal fluid (schedules 1/2 total N = 34): 11 (32) n (%)
Treatment-related TEAE: Vomiting (schedules 1/2 total N = 34): 5 (15) n (%)
grade ≥3 TEAE: QTc prolongation on ECG (schedules 1 and 2): 9%
grade ≥3 TEAE: hypokalemia (schedules 1 and 2): 6%
grade ≥3 TEAE: increased blood alkaline phosphatase (schedules 1 and 2): 6%
grade ≥3 TEAE: increased gamma-glutamyl transferase (schedules 1 and 2): 15%
grade ≥3 TEAE: lymphopenia (schedules 1 and 2): 6%
grade ≥3 TEAE: rash (schedules 1 and 2): 6%
patients discontinued owing to AEs (schedules 1 and 2): 3%
patients with at least one AESI (schedules 1 and 2): 50%
patients with grade ≥3 TEAEs (schedules 1 and 2): 50%
treatment-related QTc prolongation (schedules 1 and 2): 15%
treatment-related blurred vision (schedules 1 and 2): 50%
treatment-related dermatitis acneiform (schedules 1 and 2): 15%
treatment-related fatigue (schedules 1 and 2): 12%
treatment-related headache (schedules 1 and 2): 12%
treatment-related nausea (schedules 1 and 2): 18%
treatment-related subretinal fluid (schedules 1 and 2): 32%
treatment-related vomiting (schedules 1 and 2): 15%
